Experimental data as given in ChEMBL document CHEMBL3286203, “Reactive oxygen species (ROS) inducible DNA cross-linking agents and their effect on cancer cells and normal lymphocytes” (J Med Chem, 2014).
Calls of active or inactive are those of the source. The calls are words filed in the database; no cut-off is given here.

Assays:
[1] = tested on: SF-539; test: Cytotoxicity against human SF539 cells assessed as growth inhibition at 10 uM after 48 hrs by SRB assay; type: functional, cell-based
Method in brief: (§1)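 Single-dose screen run by the NCI Developmental Therapeutics Program (NCI-60). Cells were grown in RPMI 1640 with 5% fetal bovine serum and 2 mM L-glutamine. They were plated at 5000–40 000 cells/well, depending on doubling time. Each line was run in two plates and exposed to 10 μM drug for 48 h at 37 °C, 5% CO2, 100% humidity. Read-out was growth percent.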

[2] = tested on: SNB-75; test: Cytotoxicity against human SNB75 cells assessed as growth inhibition at 10 uM after 48 hrs by SRB assay; type: functional, cell-based
Method in brief: (§2)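 NCI-60 DTP human tumour line screen. Cells grown in RPMI 1640 with 5% fetal bovine serum and 2 mM L-glutamine, plated at 5000–40 000 cells/well according to doubling time. Single dose of 10 μM for 48 h at 37 °C, 5% CO2, 95% air, 100% humidity, two plates per line. Read-out is growth percent.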

[3] = tested on: U-251; test: Cytotoxicity against human U251 cells assessed as growth inhibition at 10 uM after 48 hrs by SRB assay; type: functional, cell-based; method in brief: as §2
[4] = tested on: M14; test: Cytotoxicity against human M14 cells assessed as growth inhibition at 10 uM after 48 hrs by SRB assay; type: functional, cell-based
Method in brief: (§3)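 NCI DTP 60-cell-line screen run at the NCI. Cells were grown in RPMI 1640 with 5% FBS and 2 mM L-glutamine. They were seeded at 5000–40 000 cells/well depending on doubling time and grown in two plates per line. Each was exposed to a single 10 μM dose for 48 h at 37 °C, 5% CO2, 95% air, 100% humidity. Read-out was percent growth.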

[5] = tested on: SK-MEL-2; test: Cytotoxicity against human SK-MEL-2 cells assessed as growth inhibition at 10 uM after 48 hrs by SRB assay; type: functional, cell-based; method in brief: as §1
[6] = tested on: SK-MEL-28; test: Cytotoxicity against human SK-MEL-28 cells assessed as growth inhibition at 10 uM after 48 hrs by SRB assay; type: functional, cell-based; method in brief: as §1
[7] = tested on: SK-MEL-5; test: Cytotoxicity against human SK-MEL-5 cells assessed as growth inhibition at 10 uM after 48 hrs by SRB assay; type: functional, cell-based; method in brief: as §1
[8] = tested on: IGROV-1; test: Cytotoxicity against human IGROV1 cells assessed as growth inhibition at 10 uM after 48 hrs by SRB assay; type: functional, cell-based; method in brief: as §3
[9] = tested on: OVCAR-3; test: Cytotoxicity against human OVCAR3 cells assessed as growth inhibition at 10 uM after 48 hrs by SRB assay; type: functional, cell-based; method in brief: as §1
[10] = tested on: OVCAR-4; test: Cytotoxicity against human OVCAR4 cells assessed as growth inhibition at 10 uM after 48 hrs by SRB assay; type: functional, cell-based; method in brief: as §1
[11] = tested on: OVCAR-8; test: Cytotoxicity against human OVCAR8 cells assessed as growth inhibition at 10 uM after 48 hrs by SRB assay; type: functional, cell-based; method in brief: as §1
[12] = tested on: ACHN; test: Cytotoxicity against human ACHN cells assessed as growth inhibition at 10 uM after 48 hrs by SRB assay; type: functional, cell-based; method in brief: as §3
[13] = tested on: CAKI-1; test: Cytotoxicity against human Caki1 cells assessed as growth inhibition at 10 uM after 48 hrs by SRB assay; type: functional, cell-based; method in brief: as §3
[14] = tested on: RXF 393; test: Cytotoxicity against human RXF393 cells assessed as growth inhibition at 10 uM after 48 hrs by SRB assay; type: functional, cell-based; method in brief: as §1
[15] = tested on: PC-3; test: Cytotoxicity against human PC3 cells assessed as growth inhibition at 10 uM after 48 hrs by SRB assay; type: functional, cell-based; method in brief: as §1
[16] = tested on: MCF7; test: Cytotoxicity against human MCF7 cells assessed as growth inhibition at 10 uM after 48 hrs by SRB assay; type: functional, cell-based; method in brief: as §1
[17] = tested on: MDA-MB-231; test: Cytotoxicity against human MDA-MB-231 cells assessed as growth inhibition at 10 uM after 48 hrs by SRB assay; type: functional, cell-based; method in brief: as §1
[18] = tested on: T47D; test: Cytotoxicity against human T47D cells assessed as growth inhibition at 10 uM after 48 hrs by SRB assay; type: functional, cell-based; method in brief: as §2
[19] = tested on: HOP-62; test: Cytotoxicity against human HOP62 cells assessed as growth inhibition at 10 uM after 48 hrs by SRB assay; type: functional, cell-based; method in brief: as §3
[20] = tested on: HOP-92; test: Cytotoxicity against human HOP92 cells assessed as growth inhibition at 10 uM after 48 hrs by SRB assay; type: functional, cell-based; method in brief: as §3
[21] = tested on: NCI-H23; test: Cytotoxicity against human NCI-H23 cells assessed as growth inhibition at 10 uM after 48 hrs by SRB assay; type: functional, cell-based; method in brief: as §1
[22] = tested on: NCI-H322M; test: Cytotoxicity against human NCI-H322M cells assessed as growth inhibition at 10 uM after 48 hrs by SRB assay; type: functional, cell-based; method in brief: as §1
[23] = tested on: NCI-H460; test: Cytotoxicity against human NCI-H460 cells assessed as growth inhibition at 10 uM after 48 hrs by SRB assay; type: functional, cell-based; method in brief: as §1
[24] = tested on: COLO 205; test: Cytotoxicity against human COLO205 cells assessed as growth inhibition at 10 uM after 48 hrs by SRB assay; type: functional, cell-based; method in brief: as §3
[25] = tested on: HCC 2998; test: Cytotoxicity against human HCC2998 cells assessed as growth inhibition at 10 uM after 48 hrs by SRB assay; type: functional, cell-based; method in brief: as §3
[26] = tested on: HCT-116; test: Cytotoxicity against human HCT116 cells assessed as growth inhibition at 10 uM after 48 hrs by SRB assay; type: functional, cell-based; method in brief: as §3
[27] = tested on: HCT-15; test: Cytotoxicity against human HCT15 cells assessed as growth inhibition at 10 uM after 48 hrs by SRB assay; type: functional, cell-based; method in brief: as §3
[28] = tested on: HT-29; test: Cytotoxicity against human HT-29 cells assessed as growth inhibition at 10 uM after 48 hrs by SRB assay; type: functional, cell-based; method in brief: as §3
[29] = tested on: SF-268; test: Cytotoxicity against human SF268 cells assessed as growth inhibition at 10 uM after 48 hrs by SRB assay; type: functional, cell-based; method in brief: as §1
[30] = tested on: SF-295; test: Cytotoxicity against human SF295 cells assessed as growth inhibition at 10 uM after 48 hrs by SRB assay; type: functional, cell-based; method in brief: as §1
[31] = Induction of [32P]-labeled 49-mer oligonucleotide duplex DNA 12 with GNC sequence at terminus (unknown origin) interstrand cross-linking at 1 mM after 16 hrs by PAGE
Method in brief: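 32P-labelled 12a (1.0 μM) annealed with 1.5 equiv of 12b in 10 mM potassium phosphate pH 7 / 100 mM NaCl (65 °C for 3 min, then slow cooling). Duplex incubated with compound (final 1 μM–5 mM), with or without H2O2, in NaCl and potassium phosphate pH 8 at room temperature for 16 h. Quenched in formamide; 20% denaturing PAGE.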

[32] = tested on: EKVX; test: Cytotoxicity against human EKVX cells assessed as growth inhibition at 10 uM after 48 hrs by SRB assay; type: functional, cell-based; method in brief: as §3
[33] = tested on: A549; test: Cytotoxicity against human A549 cells assessed as growth inhibition at 10 uM after 48 hrs by SRB assay; type: functional, cell-based; method in brief: as §3
[34] = tested on: RPMI-8226; test: Cytotoxicity against human RPMI8226 cells assessed as growth inhibition at 10 uM after 48 hrs by SRB assay; type: functional, cell-based; method in brief: as §1
[35] = tested on: K562; test: Cytotoxicity against human K562 cells assessed as growth inhibition at 10 uM after 48 hrs by SRB assay; type: functional, cell-based; method in brief: as §3
[36] = tested on: HL-60(TB); test: Cytotoxicity against human HL-60(TB) cells assessed as growth inhibition at 10 uM after 48 hrs by SRB assay; type: functional, cell-based; method in brief: as §3
[37] = tested on: CCRF-CEM; test: Cytotoxicity against human CCRF-CEM cells assessed as growth inhibition at 10 uM after 48 hrs by SRB assay; type: functional, cell-based; method in brief: as §3

Row | Compound | growth inhibition (GI) [1] | growth inhibition (GI) [2] | growth inhibition (GI) [3] | growth inhibition (GI) [4] | growth inhibition (GI) [5] | growth inhibition (GI) [6] | growth inhibition (GI) [7] | growth inhibition (GI) [8] | growth inhibition (GI) [9] | growth inhibition (GI) [10] | growth inhibition (GI) [11] | growth inhibition (GI) [12] | growth inhibition (GI) [13] | growth inhibition (GI) [14] | growth inhibition (GI) [15] | growth inhibition (GI) [16] | growth inhibition (GI) [17] | growth inhibition (GI) [18] | growth inhibition (GI) [19] | growth inhibition (GI) [20] | also measured
1 | CC1(C)OB(c2ccc(N(CCCl)CCOS(C)(=O)=O)cc2)OC1(C)C | Active | Active | Active | Active | Active | Active | Active | Active | Active | Active | Active | Active | Active | Active | Active | Active | Active | Active | Active | Active | growth inhibition (GI) [21]: Active; growth inhibition (GI) [22]: Active; growth inhibition (GI) [23]: Active; growth inhibition (GI) [24]: Active; growth inhibition (GI) [25]: Active; growth inhibition (GI) [26]: Active; growth inhibition (GI) [27]: Active; growth inhibition (GI) [28]: Active; growth inhibition (GI) [29]: Active; growth inhibition (GI) [30]: Active; Activity [31]: inactive; growth inhibition (GI) [32]: Active; growth inhibition (GI) [33]: Active; growth inhibition (GI) [34]: Active; growth inhibition (GI) [35]: Active; growth inhibition (GI) [36]: Active; growth inhibition (GI) [37]: Active
2 | CC1(C)OB(c2ccc(N(CCBr)CCBr)cc2)OC1(C)C | Active | Active | Active | Active | Active | Active | Active | Active | Active | Active | Active | Active | Active | Active | Active | Active | Active | Active | Active | Active | growth inhibition (GI) [21]: Active; growth inhibition (GI) [22]: Active; growth inhibition (GI) [23]: Active; growth inhibition (GI) [24]: Active; growth inhibition (GI) [25]: Active; growth inhibition (GI) [26]: Active; growth inhibition (GI) [27]: Active; growth inhibition (GI) [28]: Active; growth inhibition (GI) [29]: Active; growth inhibition (GI) [30]: Active; Activity [31]: inactive; growth inhibition (GI) [32]: Active; growth inhibition (GI) [33]: Active; growth inhibition (GI) [34]: Active; growth inhibition (GI) [35]: Active; growth inhibition (GI) [36]: Active; growth inhibition (GI) [37]: Active
